Key:
[1] = target: Muscarinic acetylcholine receptor M1 (Homo sapiens, UniProt P11229); assay: Binding affinity to human M1 receptor
Outline: (§1)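 Selectivity panel of 54 assays (ion channels, GPCRs, monoamine transporters) run at Cerep; Ki determined for hits at 10 µM; human isoform where marked.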

Cytochrome P450 3A4 = Cytochrome P450 3A4 (Homo sapiens, UniProt P08684); assay: Inhibition of CYP3A4; format: ADME
Rattus norvegicus [2] = assay: Suppression of testosterone level to below 0.5 ng/mL castrate level for 12 hrs in po dosed gonad intact Sprague-Dawley rat; format: ADME, organism-based; settings: in vivo
Outline: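 Single-housed intact male SD rats (300-325 g), jugular cannulated 3 days prior; basal bleed 7:00-7:30 am, then single oral dose 5.0, 25, 50 or 100 mg/kg in 0.5% CMC suspension, n = 6/dose; serial heparinized plasma; testosterone by coated-tube RIA; castrate level <0.5 ng/mL; mean ± SEM.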

[3] = target: Kappa-type opioid receptor (Homo sapiens, UniProt P41145); assay: Binding affinity to kappa opiate receptor; outline: as §1
[4] = target: T1, Voltage-gated L-type calcium channel (Homo sapiens, UniProt Q13936+Q13698+Q01668+O60840); assay: Binding affinity to diltiazem site of L type calcium channel; format: protein assay; outline: as §1
D(3) dopamine receptor = D(3) dopamine receptor (Homo sapiens, UniProt P35462); assay: Binding affinity to human D3 receptor; outline: as §1
Cytochrome P450 2C19 = Cytochrome P450 2C19 (Homo sapiens, UniProt P33261); assay: Inhibition of CYP2C19; format: ADME
[5] = target: 5-hydroxytryptamine receptor 2A (Homo sapiens, UniProt P28223); assay: Binding affinity to human 5HT2A receptor; outline: as §1
Adenosine receptor A3 = Adenosine receptor A3 (Homo sapiens, UniProt P0DMS8); assay: Binding affinity to human A3 receptor; outline: as §1
Substance-P receptor = Substance-P receptor (Homo sapiens, UniProt P25103); assay: Binding affinity to human NK1 receptor; outline: as §1
Chain of Substance-P receptor (P25103 whole entry): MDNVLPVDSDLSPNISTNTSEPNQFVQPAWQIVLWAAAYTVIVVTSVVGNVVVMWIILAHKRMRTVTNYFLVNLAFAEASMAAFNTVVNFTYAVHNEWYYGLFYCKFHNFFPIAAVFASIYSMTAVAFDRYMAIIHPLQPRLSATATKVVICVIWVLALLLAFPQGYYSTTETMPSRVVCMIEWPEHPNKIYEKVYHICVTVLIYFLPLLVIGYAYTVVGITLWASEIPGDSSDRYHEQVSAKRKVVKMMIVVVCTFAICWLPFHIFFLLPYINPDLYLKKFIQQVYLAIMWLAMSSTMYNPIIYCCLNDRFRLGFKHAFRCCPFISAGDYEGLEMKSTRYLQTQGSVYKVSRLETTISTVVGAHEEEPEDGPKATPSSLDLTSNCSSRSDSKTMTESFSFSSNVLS

[6] = target: Type-1 angiotensin II receptor (Homo sapiens, UniProt P30556); assay: Binding affinity to human AT1 receptor; outline: as §1
Chain of Type-1 angiotensin II receptor (P30556 whole entry): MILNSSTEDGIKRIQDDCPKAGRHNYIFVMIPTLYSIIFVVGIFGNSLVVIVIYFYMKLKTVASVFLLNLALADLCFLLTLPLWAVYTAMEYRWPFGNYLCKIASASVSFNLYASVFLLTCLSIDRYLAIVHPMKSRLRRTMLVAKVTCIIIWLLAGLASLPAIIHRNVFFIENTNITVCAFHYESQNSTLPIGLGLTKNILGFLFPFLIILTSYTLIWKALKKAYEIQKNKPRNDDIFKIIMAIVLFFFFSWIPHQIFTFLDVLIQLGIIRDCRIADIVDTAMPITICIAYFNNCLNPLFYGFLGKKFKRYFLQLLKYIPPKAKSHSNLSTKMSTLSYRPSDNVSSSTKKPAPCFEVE

[7] = target: T1, Voltage-gated L-type calcium channel; assay: Binding affinity to L type calcium channel; format: protein assay; outline: as §1
[8] = Oral bioavailability in Sprague-Dawley rat at 5 mg/kg, iv and 20 mg/kg, po; format: ADME, organism-based; settings: in vivo
Outline: (§2)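 Intact male rats with indwelling jugular vein catheters, recovered overnight; single dose 5 mg/kg i.v. (5 mg/mL in 70% PEG400/30% H2O) or 20 mg/kg p.o. (20 mg/mL suspension in 0.5% CMC). Plasma by C18 HPLC, 50-70% ACN gradient in 10 mM ammonium phosphate pH 7, UV 260 nm; noncompartmental parameters; F = AUCp.o./AUCi.v.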

[9] = Inhibition KCl-stimulated calcium channel activity
Cytochrome P450 2D6 = Cytochrome P450 2D6 (Homo sapiens, UniProt P10635); assay: Inhibition of CYP2D6; format: ADME
Chain of Cytochrome P450 2D6 (P10635 whole entry): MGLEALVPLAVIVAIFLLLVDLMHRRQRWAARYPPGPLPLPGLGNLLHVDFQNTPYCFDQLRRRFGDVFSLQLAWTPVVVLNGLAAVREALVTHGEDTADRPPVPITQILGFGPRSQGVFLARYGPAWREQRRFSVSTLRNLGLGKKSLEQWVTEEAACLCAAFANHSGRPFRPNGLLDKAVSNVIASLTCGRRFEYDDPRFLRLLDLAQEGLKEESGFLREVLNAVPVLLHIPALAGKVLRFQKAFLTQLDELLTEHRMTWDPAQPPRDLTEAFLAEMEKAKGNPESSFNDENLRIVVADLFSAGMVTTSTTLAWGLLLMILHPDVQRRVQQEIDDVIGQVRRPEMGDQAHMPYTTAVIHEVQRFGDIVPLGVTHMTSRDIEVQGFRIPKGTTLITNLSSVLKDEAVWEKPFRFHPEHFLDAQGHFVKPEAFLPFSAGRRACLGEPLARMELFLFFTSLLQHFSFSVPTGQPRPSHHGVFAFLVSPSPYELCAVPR

D(4) dopamine receptor = D(4) dopamine receptor (Homo sapiens, UniProt P21917); assay: Binding affinity to human D4.4 receptor; outline: as §1
Chain of D(4) dopamine receptor (P21917 whole entry): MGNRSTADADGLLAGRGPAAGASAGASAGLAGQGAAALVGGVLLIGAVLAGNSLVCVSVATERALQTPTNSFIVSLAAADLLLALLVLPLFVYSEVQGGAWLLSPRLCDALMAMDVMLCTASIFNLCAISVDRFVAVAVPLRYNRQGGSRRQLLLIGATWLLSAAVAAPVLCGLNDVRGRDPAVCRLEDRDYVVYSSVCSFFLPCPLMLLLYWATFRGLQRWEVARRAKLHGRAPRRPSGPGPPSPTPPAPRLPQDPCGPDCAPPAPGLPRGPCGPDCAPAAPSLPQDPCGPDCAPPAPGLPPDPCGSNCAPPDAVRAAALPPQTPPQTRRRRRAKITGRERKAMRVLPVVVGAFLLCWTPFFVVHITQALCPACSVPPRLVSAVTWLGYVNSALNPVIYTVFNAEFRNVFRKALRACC

[10] = target: 5-hydroxytryptamine receptor 7 (Homo sapiens, UniProt P34969); assay: Binding affinity to human 5HT7 receptor; outline: as §1
Chain of 5-hydroxytryptamine receptor 7 (P34969 whole entry): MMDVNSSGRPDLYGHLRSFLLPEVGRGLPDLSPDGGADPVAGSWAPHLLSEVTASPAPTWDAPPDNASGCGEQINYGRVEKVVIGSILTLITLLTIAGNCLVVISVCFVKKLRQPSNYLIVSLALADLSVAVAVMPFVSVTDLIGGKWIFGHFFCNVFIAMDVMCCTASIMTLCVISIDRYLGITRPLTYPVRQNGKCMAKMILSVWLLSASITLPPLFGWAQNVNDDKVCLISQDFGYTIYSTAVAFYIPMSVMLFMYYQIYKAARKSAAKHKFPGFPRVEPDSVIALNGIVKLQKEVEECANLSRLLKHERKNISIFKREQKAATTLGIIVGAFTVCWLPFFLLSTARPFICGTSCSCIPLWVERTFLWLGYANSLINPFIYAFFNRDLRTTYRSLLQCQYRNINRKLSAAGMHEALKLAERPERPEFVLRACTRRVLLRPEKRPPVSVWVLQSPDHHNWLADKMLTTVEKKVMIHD

[11] = Volume of distribution in Sprague-Dawley rat at 5 mg/kg, iv or 20 mg/kg, po; format: ADME, organism-based; settings: in vivo, read-out: Vdss; outline: as §2
[12] = Clearance in Sprague-Dawley rat at 5 mg/kg, iv or 20 mg/kg, po; format: ADME, organism-based; settings: in vivo; outline: as §2
Histamine H2 receptor = Histamine H2 receptor (Homo sapiens, UniProt P25021); assay: Binding affinity to H2 receptor; outline: as §1
[13] = Half life in Sprague-Dawley rat at 5 mg/kg, iv or 20 mg/kg, po; format: ADME, organism-based; settings: in vivo; outline: as §2
Rattus norvegicus [14] = assay: Suppression of luteinizing hormone levels to below 0.12 mIU/mL in po dosed castrated Sprague-Dawley rat; format: ADME, organism-based; settings: in vivo
Outline: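 Male SD rats (200-225 g) castrated under halothane, 14 days recovery, jugular cannulated; basal bleed then single oral dose 5.0, 20, 50 or 100 mg/kg in 0.5% CMC, n = 6/dose; serial plasma LH by coated-tube RIA, detection limit 0.12 mIU/mL; mean ± SEM.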

[15] = target: Sodium-dependent noradrenaline transporter (Homo sapiens, UniProt P23975); assay: Binding affinity to human NE transporter; outline: as §1
Chain of Sodium-dependent noradrenaline transporter (P23975 whole entry): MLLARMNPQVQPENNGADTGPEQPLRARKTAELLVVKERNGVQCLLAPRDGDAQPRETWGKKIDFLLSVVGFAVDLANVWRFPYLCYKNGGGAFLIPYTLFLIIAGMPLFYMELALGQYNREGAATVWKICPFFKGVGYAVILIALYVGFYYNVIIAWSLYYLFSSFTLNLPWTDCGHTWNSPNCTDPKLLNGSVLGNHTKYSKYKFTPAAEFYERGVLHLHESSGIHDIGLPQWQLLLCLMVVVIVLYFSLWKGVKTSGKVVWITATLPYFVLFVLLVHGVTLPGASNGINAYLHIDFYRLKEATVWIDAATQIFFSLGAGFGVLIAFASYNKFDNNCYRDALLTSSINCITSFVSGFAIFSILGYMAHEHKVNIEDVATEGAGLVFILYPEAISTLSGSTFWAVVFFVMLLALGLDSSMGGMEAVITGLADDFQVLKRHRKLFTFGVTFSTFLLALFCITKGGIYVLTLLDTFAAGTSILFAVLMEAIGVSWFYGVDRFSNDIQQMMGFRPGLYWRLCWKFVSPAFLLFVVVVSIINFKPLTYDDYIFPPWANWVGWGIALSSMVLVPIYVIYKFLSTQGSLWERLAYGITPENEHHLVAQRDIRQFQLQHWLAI

Cytochrome P450 2C9 = Cytochrome P450 2C9 (Homo sapiens, UniProt P11712); assay: Inhibition of CYP2C9; format: ADME
[16] = target: Sodium-dependent dopamine transporter (Homo sapiens, UniProt Q01959); assay: Binding affinity to human DA transporter; outline: as §1
[17] = target: T1, Voltage-gated L-type calcium channel; assay: Binding affinity to DHP site of L type calcium channel; format: protein assay; outline: as §1
[18] = target: 5-hydroxytryptamine receptor 2C (Homo sapiens, UniProt P28335); assay: Binding affinity to human 5HT2C receptor; outline: as §1
Cytochrome P450 1A2 = Cytochrome P450 1A2 (Homo sapiens, UniProt P05177); assay: Inhibition of CYP1A2; format: ADME
Chain of Cytochrome P450 1A2 (P05177 whole entry): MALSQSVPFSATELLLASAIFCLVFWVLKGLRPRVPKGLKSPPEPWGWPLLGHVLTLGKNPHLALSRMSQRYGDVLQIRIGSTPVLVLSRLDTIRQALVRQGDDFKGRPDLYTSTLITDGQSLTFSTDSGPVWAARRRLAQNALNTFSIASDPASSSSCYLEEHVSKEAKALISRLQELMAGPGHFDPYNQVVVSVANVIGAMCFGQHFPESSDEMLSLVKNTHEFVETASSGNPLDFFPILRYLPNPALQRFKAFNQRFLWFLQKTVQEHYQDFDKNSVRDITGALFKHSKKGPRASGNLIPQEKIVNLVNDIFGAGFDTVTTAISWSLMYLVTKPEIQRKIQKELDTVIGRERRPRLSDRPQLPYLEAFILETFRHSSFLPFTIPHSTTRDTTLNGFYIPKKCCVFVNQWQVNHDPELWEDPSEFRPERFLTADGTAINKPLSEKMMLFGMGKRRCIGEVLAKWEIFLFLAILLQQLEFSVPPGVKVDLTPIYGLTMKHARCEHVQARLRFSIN

D(1A) dopamine receptor = D(1A) dopamine receptor (Homo sapiens, UniProt P21728); assay: Binding affinity to human D1 receptor; outline: as §1
Chain of D(1A) dopamine receptor (P21728 whole entry): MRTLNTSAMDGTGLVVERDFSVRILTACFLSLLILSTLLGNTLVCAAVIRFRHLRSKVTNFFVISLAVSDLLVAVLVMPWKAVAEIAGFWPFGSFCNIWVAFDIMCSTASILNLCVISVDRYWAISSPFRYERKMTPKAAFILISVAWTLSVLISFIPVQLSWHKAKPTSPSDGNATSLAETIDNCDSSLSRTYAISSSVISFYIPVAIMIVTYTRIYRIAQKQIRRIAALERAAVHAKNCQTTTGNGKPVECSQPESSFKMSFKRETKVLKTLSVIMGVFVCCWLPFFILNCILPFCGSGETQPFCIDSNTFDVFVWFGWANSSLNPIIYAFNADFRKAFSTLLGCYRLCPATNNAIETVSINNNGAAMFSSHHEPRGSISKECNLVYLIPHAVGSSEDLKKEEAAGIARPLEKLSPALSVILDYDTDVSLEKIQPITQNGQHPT

[19] = target: T2, Gonadotropin-releasing hormone receptor (Rattus norvegicus, UniProt P30969); assay: Antagonist activity at rat pituitary GnRH receptor assessed as inhibition of GnRH-stimulated inositol phosphate accumulation; format: functional; settings: in the assay text read “recombinant rat” for “rat pituitary”
T2 sequence (P30969 whole entry): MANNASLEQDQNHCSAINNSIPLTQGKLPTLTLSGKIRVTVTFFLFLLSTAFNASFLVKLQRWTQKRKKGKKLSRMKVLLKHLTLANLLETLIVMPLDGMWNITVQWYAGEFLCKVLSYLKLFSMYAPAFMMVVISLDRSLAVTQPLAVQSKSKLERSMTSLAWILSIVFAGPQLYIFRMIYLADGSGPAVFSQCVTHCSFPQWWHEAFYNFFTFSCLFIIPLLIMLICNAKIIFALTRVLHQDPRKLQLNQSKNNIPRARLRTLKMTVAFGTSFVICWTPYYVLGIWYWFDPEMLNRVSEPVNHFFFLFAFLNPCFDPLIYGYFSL
Outline: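 Rat receptor functional assay run against 100 nM GnRH; total inositol phosphate accumulation measured; IC50 with Hill coefficient derived.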

[20] = target: Platelet-activating factor receptor (Homo sapiens, UniProt P25105); assay: Binding affinity to PAF; outline: as §1
[21] = target: T2, Gonadotropin-releasing hormone receptor; assay: Binding affinity to rat pituitary GnRH receptor
[22] = target: Muscarinic acetylcholine receptor M4 (Homo sapiens, UniProt P08173); assay: Binding affinity to human M4 receptor; outline: as §1
Mu-type opioid receptor = Mu-type opioid receptor (Homo sapiens, UniProt P35372); assay: Binding affinity to human mu opiate receptor; outline: as §1
Chain of Mu-type opioid receptor (P35372 whole entry): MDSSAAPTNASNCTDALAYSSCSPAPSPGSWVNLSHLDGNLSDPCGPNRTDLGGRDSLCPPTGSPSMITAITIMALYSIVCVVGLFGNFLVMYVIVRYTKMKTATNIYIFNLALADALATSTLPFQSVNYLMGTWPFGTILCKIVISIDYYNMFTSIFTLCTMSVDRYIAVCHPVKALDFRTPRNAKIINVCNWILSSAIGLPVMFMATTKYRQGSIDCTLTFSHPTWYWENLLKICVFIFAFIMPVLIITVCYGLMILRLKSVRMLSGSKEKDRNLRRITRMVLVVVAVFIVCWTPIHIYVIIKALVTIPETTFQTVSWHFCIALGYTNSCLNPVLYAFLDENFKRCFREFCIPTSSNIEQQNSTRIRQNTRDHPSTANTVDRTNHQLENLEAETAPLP

[23] = target: Sodium-dependent serotonin transporter (Homo sapiens, UniProt P31645); assay: Binding affinity to human 5HT transporter; outline: as §1

Chain of Cytochrome P450 3A4 (P08684 whole entry): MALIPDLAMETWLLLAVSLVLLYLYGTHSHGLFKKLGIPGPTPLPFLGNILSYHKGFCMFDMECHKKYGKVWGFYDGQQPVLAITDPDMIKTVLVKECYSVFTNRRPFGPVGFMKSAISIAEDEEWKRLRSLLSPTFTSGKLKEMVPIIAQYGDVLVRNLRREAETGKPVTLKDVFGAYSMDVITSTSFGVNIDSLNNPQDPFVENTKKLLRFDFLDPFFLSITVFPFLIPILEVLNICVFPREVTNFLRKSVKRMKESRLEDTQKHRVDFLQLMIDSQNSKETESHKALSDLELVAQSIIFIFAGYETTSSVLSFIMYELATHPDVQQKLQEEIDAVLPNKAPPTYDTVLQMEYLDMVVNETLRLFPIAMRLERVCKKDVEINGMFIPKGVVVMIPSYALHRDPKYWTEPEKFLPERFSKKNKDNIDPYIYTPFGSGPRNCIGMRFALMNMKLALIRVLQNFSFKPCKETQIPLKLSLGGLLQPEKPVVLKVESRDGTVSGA

Ki [1]: 4.12 µM
IC50 (Cytochrome P450 3A4): > 30 µM
Activity (Rattus norvegicus [2]): Dose-dependent effect
Ki [3]: 1.96 µM
Ki [4]: 0.37 µM
Ki (D(3) dopamine receptor): 1.18 µM
IC50 (Cytochrome P450 2C19): > 30 µM
Ki [5]: 0.583 µM
Ki (Adenosine receptor A3): 0.628 µM
Ki (Substance-P receptor): 1.25 µM
Ki [6]: 3.71 µM
Ki [7]: 0.145 µM
bioavailability [8]: 26%
IC50 [9]: 6.3 µM
IC50 (Cytochrome P450 2D6): > 30 µM
Ki (D(4) dopamine receptor): 2.51 µM
Ki [10]: 1.75 µM
Vd [11]: 1.1 L/kg
clearance [12]: 0.33 L/h/kg
Ki (Histamine H2 receptor): 1.22 µM
half-life [13]: 5.1 h
Activity (Rattus norvegicus [14]): Dose-dependent effect
Ki [15]: 5.09 µM
IC50 (Cytochrome P450 2C9): 3 µM
Ki [16]: 1.8 µM
Ki [17]: 0.145 µM
Ki [18]: 0.964 µM
IC50 (Cytochrome P450 1A2): > 30 µM
Ki (D(1A) dopamine receptor): 1.62 µM
IC50 [19]: 0.0088 µM
Ki [20]: 1.06 µM
Ki [21]: 0.0004 µM
Ki [22]: 3.68 µM
Ki (Mu-type opioid receptor): 1.4 µM
Ki [23]: 1.43 µM
SMILES: COc1nc(NCCCN2CCOCC2)nc(OC)c1NC(=O)c1ccc(Oc2cc3c(cc2C)CCC3(C)C)o1
